HDAC3 inh – inhibitors of human histone deacetylase 3 | O15379 | recombinant HDAC3, fluorogenic peptide/trypsin coupled, fluorescence | inhibition, % at 8.3 µM | 320,000 compounds, 0.15% hits; in the data active = inhibition above about 26%, passing the limit was not always enough
UCH37 inh – blocks the human deubiquitinase UCH37. purified proteasome/UCH37, Ub-AMC cleavage fluorescence. inhibition, % (test concentration not listed). 330,000 compounds, 0.33% hits;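 active = mean inhibition over replicate wells above about 20%, limit read from the data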;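 also: 0% = compound-free wells with enzyme and 100% = wells lacking proteasome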
Target sequence (Q9Y5K5 whole entry, looked up): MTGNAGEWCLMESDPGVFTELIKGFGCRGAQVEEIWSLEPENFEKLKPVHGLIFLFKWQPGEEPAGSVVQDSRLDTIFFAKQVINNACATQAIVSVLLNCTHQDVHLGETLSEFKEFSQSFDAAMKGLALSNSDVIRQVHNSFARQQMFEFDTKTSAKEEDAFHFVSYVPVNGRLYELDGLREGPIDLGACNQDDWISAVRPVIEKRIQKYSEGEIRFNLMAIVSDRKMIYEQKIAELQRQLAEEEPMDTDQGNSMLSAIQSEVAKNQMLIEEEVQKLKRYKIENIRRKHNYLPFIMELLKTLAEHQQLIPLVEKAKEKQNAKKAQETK
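Reagent: Ub-AMC substrate; assay system: Proteasome-associated human UCH37 deubiquitinase; controls: no-proteasome and no-compound wells; read-out: % inhibition of Ub-AMC cleavage fluorescence; timing: 30 min preincubation with enzyme, 25 min cleavage at room temperature; signal: AMC fluorescence from Ub-AMC cleavage, excitation 355 nm, emission 460 nm; buffer or medium: Tris-HCl pH 7.4 plus ovalbumin, ATP-MgCl2, DTT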
PfM18AAP inh-1 – PfM18AAP enzyme inhibition | inhibition, % at 7.35 µM | recombinant PfM18AAP, H-Glu-NHMec fluorogenic cleavage | 290,000 compounds, 1.2% hits;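 active = inhibition above the campaign mean inhibition over all tested compounds plus 3 SD, cut at about 28% in these data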;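 also: 0% = plate median of test compound wells and 100% = 2 mM ZnCl2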
FAS-TE inh – FAS thioesterase (human) inhibition. AID 602261. P49327. inhibition, % at 15 µM. recombinant FAS-TE, OMFH fluorogenic substrate, fluorescence endpoint. 360,000 compounds, 0.67% hits;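 active = compounds whose normalised, plate-corrected inhibition of enzyme fluorescence in the single-dose primary screen is 50% or more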;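 also: 0% = DMSO with enzyme and 100% = substrate without enzyme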
ALR H2O2 inh – inhibitors of human sulfhydryl oxidase ALR; P55789; purified ALR, DTT oxidation, H2O2 HRP-luminol luminescence; 290,000 compounds, 3.8% hits; inhibition, % (no concentration beside the values);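 active = mean replicate inhibition above about 79%, with every replicate also reaching it, limit read from the data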
Rtt109 HAT inh – blocks Candida albicans Rtt109/Vps75 acetyltransferase activity; inhibition, % at 34.9 µM; Q5AAJ8; purified Rtt109/Vps75, ThioGlo CoA-SH fluorescence, 4 h; 330,000 compounds, 0.16% hits;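 active = inhibition of at least 50% in every replicate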
PfM18AAP inh-2 – PfM18AAP inhibition, confirmation. 2,400 compounds, 28% hits. recombinant PfM18AAP, H-Glu-NHMec fluorogenic cleavage. shares compounds with PfM18AAP inh-1. inhibition, % at 7.35 µM;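 active = mean inhibition over replicate wells above the hit cutoff set for the earlier primary screen, cut at about 29% in these data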;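 also: 0% = median of test compound wells and 100% = 2 mM ZnCl2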
CTSL1 counter – counter-screen for PFM18AAP inhibitors: confirmation of human cathepsin L inhibitors | 2,400 tested, under 10 active | inhibition, % at 5.96 µM | shares compounds with PfM18AAP inh-1 | purified cathepsin L1, Z-Leu-Arg-MCA fluorescence;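 active = average inhibition across replicates above the hit cutoff set in the earlier primary screen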;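 also: 0% = median of test compound wells and 100% = Z-Phe-Ala-diazomethylketone 1 µM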
An asterisk follows results filed as active; nt = no result given. In the library only some 4.6% were active in any assay of this set; here they are far more common.

SMILES	HDAC3 inh	UCH37 inh	PfM18AAP inh-1	FAS-TE inh	ALR H2O2 inh	Rtt109 HAT inh	PfM18AAP inh-2	CTSL1 counter
Cc1cc([N+](=O)[O-])ccc1NC(=O)c1ccco1	-1	-2	1	-6	-4	0	nt	nt
NC(=O)NN=Cc1ccc(-n2nncc2-c2ccc(Cl)cc2)cc1	nt	3	nt	nt	nt	nt	nt	nt
COc1ccc(Cl)cc1Nc1nc(-c2sc(NC(=O)c3ccccc3)nc2C)cs1	-4	nt	9	nt	44	nt	nt	nt
COc1cc(OC)c2c(c1O)OC(c1ccccc1)CC2=O (stereo unspecified)	4	0	49*	-2	30	7	0	4
COc1ccccc1C=NNC(=O)c1cccc(NC(=O)c2ccccc2C)c1	nt	1	nt	nt	nt	nt	nt	nt
COc1ccc(Nc2c(-c3ccc(F)cc3)nc3nc(C)cc(C)n23)cc1	nt	nt	nt	2	nt	nt	nt	nt
C=CCNC(=S)NN=C(C)c1cccc(OC)c1	nt	1	nt	nt	nt	nt	nt	nt
CCNC(=S)NNc1nc(N2CCCCC2)nc(N2CCOCC2)n1	11	1	44*	-5	6	3	20	-8
Nc1c(C(=O)Nc2ccc(F)cc2)sc(=S)n1-c1ccccc1F	-6	3	48*	5	nt	3	-6	0
O=C(Nc1ccc([N+](=O)[O-])cc1)Nn1cnnc1	5	10	81*	-5	-4	-1	72*	0
Cc1nnc(N/N=C/c2ccccc2F)n1N	8	nt	8	-7	-23	0	nt	nt
O=C(NCc1ccc(Cl)cc1)c1ccc(CNc2c(N3CCCC3)c(=O)c2=O)cc1	nt	7	-1	4	nt	-1	nt	nt
CCCc1cc(C(=O)Nc2sc(C)c(CC)c2C#N)no1	-4	-1	-2	18	nt	9	nt	nt
O=C(C1CC1)N1CCN(c2ccc(O)cc2)CC1	3	1	43*	-3	99*	4	-32	-2
OCCN1CCN(C(c2cccs2)c2ccc3cccnc3c2O)CC1 (stereo unspecified)	nt	nt	15	nt	nt	nt	nt	nt
COc1cc(/C=N/N2CCN(Cc3ccc(C)cc3)CC2)cc(OC)c1O	8	nt	47*	-5	99*	11	4	1
C/C(C=Nn1cnnc1)=C\c1ccccc1	nt	1	nt	nt	nt	nt	nt	nt
Cc1nn(C)c(C(=O)NN=Cc2ccc(-c3ccccc3)cc2)c1Cl	nt	5	nt	nt	nt	nt	nt	nt
S=c1[nH]nc(Cc2noc3ccccc23)n1-c1ccccc1	5	1	33*	-3	86*	5	-1	-3
CCCCSc1nc2c(c(C(F)(F)F)c1C#N)CCC2	-3	-13	3	36	0	-7	nt	nt
O=C(CSc1ncn[nH]1)N1N=C(c2ccc(Cl)cc2)CC1c1ccco1 (stereo unspecified)	1	4	42*	-66	-9	11	-7	-1
CC1(C)CC(NC(=O)c2ccc(F)cc2)CC(C)(C)N1	nt	nt	nt	-6	nt	nt	nt	nt
Cc1cc(Cl)ccc1NC(=O)CN1C(=O)NC2(CCCC2)C1=O	4	0	4	-2	nt	-7	nt	nt
CC(=O)Oc1cc(O)c2c(c1)OC(c1ccc(OC(C)=O)c(OC(C)=O)c1)C(OC(C)=O)C2=O (stereo unspecified)	4	7	54*	-1	89*	2	31*	-21
Cc1cc(O)c(N)c(C)c1Cl	6	3	50*	-5	58	-8	68*	-1
COc1cccc(C=Nn2c(=O)[nH]c3ccccc32)c1OC	nt	4	nt	nt	nt	nt	nt	nt
NNc1nc2sc3c(c2c(=O)n1-c1ccccc1)CCCC3	6	2	20	-4	13	3	nt	nt
COc1ccccc1NN=Cc1c(CO)cnc(C)c1O	nt	0	nt	nt	nt	nt	nt	nt
Cc1ccccc1NCC(=O)NN=C/C(Br)=C/c1ccccc1	nt	-2	nt	nt	nt	nt	nt	nt
Cc1nnc(NNS(=O)(=O)c2ccc(Cl)cc2)[nH]c1=O	-1	8	72*	-9	53	14	60*	-9

Screening data as filed in PubChem.
